One test deals with Escherichia coli. As to the kind of experiment: Antibacterial activity against Escherichia coli ATCC 35218 by MTT assay. The test is classed as functional. In outline: (§1)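 LB medium; inoculum about 10⁵ cfu/mL added to serially diluted compound (medium-only blank) and incubated at 37 °C. Then MTT in PBS (3 mg/mL) added, 4–5 h at room temperature. Medium removed, dye extracted 8–10 h in 10% SDS with 5% isopropanol and HCl. Read OD 570 nm, control OD kept at 1.0–2.0; MIC50 taken from absorbance.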
In general terms: Formazan colour is commonly taken as a measure of viable cells.

Another test concerns Pseudomonas aeruginosa. Description: Antibacterial activity against Pseudomonas aeruginosa ATCC 27853 by MTT assay. The test is classed as functional. In outline: as §1
A short description of test [1]: Inhibition of Staphylococcus aureus tyrosyl-tRNA synthetase expressed in Escherichia coli using L-[ring-3,5-3H] tyrosine as substrate preincubated for 10 mins by liquid scintillation counting analysis. In outline: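 Enzyme purified to about 98% (SDS–PAGE). Aminoacylation at 37 °C, final 100 mM Tris/Cl pH 7.9, 50 mM KCl. TyrRS (0.2 nM) preincubated with a range of inhibitor concentrations for 10 min at room temperature, then pre-warmed mixture added. Aliquots quenched in ice-cold 7% TCA at set intervals, filtered, counted by liquid scintillation.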

The next test relates to Candida albicans. As to the kind of experiment: Antifungal activity against Candida albicans ATCC 10231 by MTT assay. Format: functional. The method in brief: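 LB medium; inoculum about 10⁵ cfu/mL with serially diluted compound (medium-only blank), incubated at 28 °C. MTT in PBS (3 mg/mL) added, 4–5 h at room temperature. Dye extracted 8–10 h in 10% SDS with 5% isopropanol and HCl. OD read at 570 nm, control OD 1.0–2.0; MIC50 from absorbance.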

In the next test the test system is Staphylococcus aureus. Description: Antibacterial activity against Staphylococcus aureus ATCC 25923 by MTT assay. Format: functional. In outline:
as §1

≈ marks a conversion by molar mass, not a printed value. Some results are limits rather than exact numbers.

In the case of `O=C1OCC(OCCOC(=O)c2cccc([N+](=O)[O-])c2)=C1c1ccccc1`, the MIC50 (as a rule, the lowest concentration that inhibits either 50% of growth or 50% of the strains tested, depending on the study) against Escherichia coli is 9.4 µg/mL (≈ 25.5 µM); against Pseudomonas aeruginosa it was above 100 µg/mL; with Candida albicans it was above 100 µg/mL; against Staphylococcus aureus it was above 100 µg/mL. In addition, the IC50 (usually the concentration that gives 50% inhibition) in test [1] was above 100 µM.
As for `Cc1cccc(C(=O)OCCOC2=C(c3ccccc3)C(=O)OC2)c1`, the MIC50 in the test with Escherichia coli is above 100 µg/mL; against Pseudomonas aeruginosa, 16.7 µg/mL (≈ 49.4 µM); with Candida albicans it was above 100 µg/mL; in the test on Staphylococcus aureus it was 15.8 µg/mL (≈ 46.7 µM). In addition, the IC50 in test [1] amounted to 8.1 µM.
On to `O=C1OCC(OCCOC(=O)c2cccc(C(F)(F)F)c2)=C1c1ccccc1`, for which the MIC50 in the test on Escherichia coli was 23.3 µg/mL (≈ 59.4 µM); with Pseudomonas aeruginosa, 2.4 µg/mL (≈ 6.12 µM); against Candida albicans it was above 100 µg/mL; in the test on Staphylococcus aureus, 17.5 µg/mL (≈ 44.6 µM). This compound also came in with an IC50 in test [1] of 4.3 µM.
With `O=C1OCC(OCCOC(=O)c2ccc([N+](=O)[O-])cc2)=C1c1ccccc1`, the MIC50 was determined as 5 µg/mL (≈ 13.5 µM) in the test on Escherichia coli, 11.4 µg/mL (≈ 30.9 µM) in the test with Pseudomonas aeruginosa, 2.7 µg/mL (≈ 7.31 µM) in the test on Candida albicans and 24.5 µg/mL (≈ 66.3 µM) against Staphylococcus aureus. This compound yielded an IC50 in test [1] of 5.2 µM.
In the case of `Cc1ccc(C(=O)OCCOC2=C(c3ccccc3)C(=O)OC2)cc1`, the MIC50 is above 100 µg/mL with Escherichia coli, 37.7 µg/mL (≈ 111 µM) against Pseudomonas aeruginosa, 23.4 µg/mL (≈ 69.2 µM) against Candida albicans and 18.3 µg/mL (≈ 54.1 µM) with Staphylococcus aureus. For the same compound, inhibition in test [1] was half-maximal at 17.8 µM (IC50).
As for `O=C1OCC(OCCOC(=O)c2ccc(F)cc2)=C1c1ccccc1`, the MIC50 against Escherichia coli was above 100 µg/mL; with Pseudomonas aeruginosa it was 13.8 µg/mL (≈ 40.3 µM); in the test on Candida albicans, 18.1 µg/mL (≈ 52.9 µM); in the test with Staphylococcus aureus, 8.2 µg/mL (≈ 24 µM). Further, the 50% inhibitory concentration (IC50) in test [1] was 7.5 µM.
The matching figures for `O=C1OCC(OCCOC(=O)c2ccc(Cl)cc2)=C1c1ccccc1`: above 100 µg/mL, 14.5 µg/mL (≈ 40.4 µM), 78.4 µg/mL (≈ 219 µM), 17.2 µg/mL (≈ 47.9 µM) and 8.8 µM.
For `O=C1OCC(OCCOC(=O)c2ccc(O)cc2)=C1c1ccccc1`, in that order: 19.5 µg/mL (≈ 57.3 µM), 21.3 µg/mL (≈ 62.6 µM), 23 µg/mL (≈ 67.6 µM), 23.3 µg/mL (≈ 68.5 µM) and 11.2 µM.
The matching figures for `O=C1OCC(OCCOC(=O)c2ccc(Cl)cc2Cl)=C1c1ccccc1`: 12.8 µg/mL (≈ 32.6 µM), 21.3 µg/mL (≈ 54.2 µM), 22.9 µg/mL (≈ 58.2 µM), 18.2 µg/mL (≈ 46.3 µM) and 16.5 µM.
`O=C1OCC(OCCOC(=O)c2cc(Cl)ccc2Cl)=C1c1ccccc1`: the MIC50 with Escherichia coli was 13.9 µg/mL (≈ 35.3 µM); in the test with Pseudomonas aeruginosa, 2.9 µg/mL (≈ 7.37 µM); in the test on Candida albicans it was above 100 µg/mL; in the test with Staphylococcus aureus, 24.8 µg/mL (≈ 63.1 µM). The IC50 in test [1] worked out at 5.2 µM.
The matching figures for `O=C1OCC(OCCOC(=O)c2ccc(Cl)c(Cl)c2)=C1c1ccccc1`: 2.9 µg/mL (≈ 7.37 µM), 22.7 µg/mL (≈ 57.7 µM), 95.4 µg/mL (≈ 243 µM), 19.9 µg/mL (≈ 50.6 µM) and 33.4 µM.
For `O=C1OCC(OCCOC(=O)c2ccc(O)cc2O)=C1c1ccccc1`, in that order: above 100 µg/mL, 36.7 µg/mL (≈ 103 µM), above 100 µg/mL, 15.3 µg/mL (≈ 42.9 µM) and 50.2 µM.
For `O=C1OCC(OCCOC(=O)c2ccc(O)c(O)c2)=C1c1ccccc1`, in that order: above 100 µg/mL, above 100 µg/mL, above 100 µg/mL, 19.9 µg/mL (≈ 55.8 µM) and 75.3 µM.
As for `O=C1OCC(OCCOC(=O)c2cc(O)cc(O)c2)=C1c1ccccc1`, the MIC50 was above 100 µg/mL in the test on Escherichia coli, 14.4 µg/mL (≈ 40.4 µM) in the test with Pseudomonas aeruginosa, above 100 µg/mL with Candida albicans and 2.2 µg/mL (≈ 6.17 µM) in the test on Staphylococcus aureus. The compound also returned an IC50 in test [1] of 6.7 µM.
`O=C(Cc1cccc(Cl)c1)OCCOC1=C(c2ccccc2)C(=O)OC1`: the MIC50 in the test on Escherichia coli was above 100 µg/mL; against Pseudomonas aeruginosa it was 83.1 µg/mL (≈ 223 µM); against Candida albicans, above 100 µg/mL; in the test with Staphylococcus aureus it was above 100 µg/mL. Also, the IC50 in test [1] is above 100 µM.
With `O=C(Cc1ccc(F)cc1)OCCOC1=C(c2ccccc2)C(=O)OC1`, the MIC50 is above 100 µg/mL in the test on Escherichia coli, above 100 µg/mL in the test on Pseudomonas aeruginosa, above 100 µg/mL in the test on Candida albicans and 16.5 µg/mL (≈ 46.3 µM) in the test with Staphylococcus aureus. Further, in test [1], the IC50 was found to be 93.6 µM.
With `O=C(Cc1ccc(Br)cc1)OCCOC1=C(c2ccccc2)C(=O)OC1`, the MIC50 was 78.7 µg/mL (≈ 189 µM) with Escherichia coli, 22 µg/mL (≈ 52.7 µM) against Pseudomonas aeruginosa, above 100 µg/mL against Candida albicans and 15.4 µg/mL (≈ 36.9 µM) against Staphylococcus aureus. Besides, the midpoint of inhibition in test [1], the IC50, lay at 48.1 µM.
For `O=C(Cc1ccc(O)cc1)OCCOC1=C(c2ccccc2)C(=O)OC1`, in that order: 53.6 µg/mL (≈ 151 µM), 68.1 µg/mL (≈ 192 µM), above 100 µg/mL, 22.5 µg/mL (≈ 63.5 µM) and above 100 µM.
Take `COc1ccc(CC(=O)OCCOC2=C(c3ccccc3)C(=O)OC2)cc1OC`: the MIC50 was above 100 µg/mL with Escherichia coli, above 100 µg/mL with Pseudomonas aeruginosa, 92.3 µg/mL (≈ 232 µM) with Candida albicans and above 100 µg/mL against Staphylococcus aureus. In test [1], the IC50 was determined as 83.8 µM.
In the case of `O=C(Cc1cccc(Cl)c1)OCCOC1=C(c2ccc(Cl)cc2)C(=O)OC1`, the MIC50 was found to be 7.6 µg/mL (≈ 18.7 µM) against Escherichia coli, 2.5 µg/mL (≈ 6.14 µM) in the test on Pseudomonas aeruginosa, 2.5 µg/mL (≈ 6.14 µM) with Candida albicans and 5.2 µg/mL (≈ 12.8 µM) in the test on Staphylococcus aureus. Further, the IC50 in test [1] came to 1.1 µM.
Consider `O=C(Cc1cccc(Br)c1)OCCOC1=C(c2ccc(Cl)cc2)C(=O)OC1`, for which the MIC50 with Escherichia coli was determined as 16.6 µg/mL (≈ 36.8 µM); with Pseudomonas aeruginosa it was 4.6 µg/mL (≈ 10.2 µM); in the test with Candida albicans, 4.2 µg/mL (≈ 9.3 µM); against Staphylococcus aureus, 13.6 µg/mL (≈ 30.1 µM). Half-maximal inhibition in test [1] (IC50) was put at 3.5 µM.
The matching figures for `O=C(Cc1ccc(O)cc1)OCCOC1=C(c2ccc(Cl)cc2)C(=O)OC1`: above 100 µg/mL, 15.5 µg/mL (≈ 39.9 µM), above 100 µg/mL, 27.4 µg/mL (≈ 70.5 µM) and 7.9 µM.
For `O=C(Cc1ccc(F)cc1)OCCOC1=C(c2ccc(Cl)cc2)C(=O)OC1`, in that order: above 100 µg/mL, 13.2 µg/mL (≈ 33.8 µM), 15.6 µg/mL (≈ 39.9 µM), 14.9 µg/mL (≈ 38.1 µM) and 5.7 µM.
For `O=C(Cc1ccc(Cl)cc1)OCCOC1=C(c2ccc(Cl)cc2)C(=O)OC1`, in that order: 45.6 µg/mL (≈ 112 µM), 17.7 µg/mL (≈ 43.5 µM), above 100 µg/mL, 13.3 µg/mL (≈ 32.7 µM) and 9.3 µM.
Turning to `O=C(Cc1ccc(Br)cc1)OCCOC1=C(c2ccc(Cl)cc2)C(=O)OC1`, the MIC50 was 14.3 µg/mL (≈ 31.7 µM) in the test on Escherichia coli, 20.6 µg/mL (≈ 45.6 µM) in the test on Pseudomonas aeruginosa, 13.1 µg/mL (≈ 29 µM) in the test with Candida albicans and 13 µg/mL (≈ 28.8 µM) in the test on Staphylococcus aureus. The compound further showed an IC50 in test [1] of 16.7 µM.
For `O=C1OCC(OCCOC(=O)c2cccc(Cl)c2)=C1c1ccc(Cl)cc1`, in that order: 4.3 µg/mL (≈ 10.9 µM), 1.5 µg/mL (≈ 3.81 µM), 1.2 µg/mL (≈ 3.05 µM), 2 µg/mL (≈ 5.09 µM) and 0.9 µM.
As to `NC[C@H]1O[C@H](O[C@H]2[C@H](O)[C@@H](O[C@H]3O[C@H](CO)[C@@H](O)[C@H](N)[C@H]3O)[C@H](N)C[C@@H]2N)[C@H](O)[C@@H](O)[C@@H]1O` [KANAMYCIN], the MIC50 stood at 3.5 µg/mL (≈ 7.22 µM) in the test on Escherichia coli and 1.5 µg/mL (≈ 3.1 µM) in the test on Staphylococcus aureus.
`CC(=O)N1CCN(c2ccc(OCC3COC(Cn4ccnc4)(c4ccc(Cl)cc4Cl)O3)cc2)CC1` (centres undefined) [KETOCONAZOLE] gave an MIC50 in the test with Candida albicans of 3.8 µg/mL (≈ 7.15 µM).
In the case of `CCn1cc(C(=O)O)c(=O)c2cc(F)c(N3CCNCC3)cc21` [NORFLOXACIN], in the test on Pseudomonas aeruginosa, the MIC50 turned out to be 2.1 µg/mL (≈ 6.58 µM).

The values are drawn from ChEMBL document CHEMBL2413022, “3-Aryl-4-acyloxyethoxyfuran-2(5H)-ones as inhibitors of tyrosyl-tRNA synthetase: synthesis, molecular docking and antibacterial evaluation” (Bioorg Med Chem, 2013).
